Legend:
Type in all cases: functional
[1] = tested on: MOLT-4; experiment: Growth inhibition of human MOLT4 cells after 48 hrs by sulforhodamine B assay; details: MOLT-4, 48 h; for TGI: read-out: pTGI (converted)
How it was run: (§1)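 NCI 60-human-tumor-cell-line panel, with compounds tested over a 5-log dose range. Values are taken from dose-response curves as log10 molar concentrations: GI50 is 50% net growth inhibition, TGI is total growth inhibition, and LC50 is 50% net cell death.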

[2] = tested on: HCC 2998; experiment: Growth inhibition of human HCC2998 cells after 48 hrs by sulforhodamine B assay; details: HCC 2998, 48 h; for TGI: read-out: pTGI (converted); how it was run: as §1
[3] = tested on: SN12C; experiment: Growth inhibition of human SN12C cells after 48 hrs by sulforhodamine B assay; details: for CC50: read-out: pLC50 (the source's name) (converted); for TGI: read-out: pTGI (converted)
How it was run: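 Run in the NCI 60-human-tumour-cell-line panel, tested over a 5-log dose range. Dose–response curves gave three values per cell line, each as a log10 molar concentration: GI50 (50% inhibition of net cell growth), TGI (total inhibition of net growth) and LC50 (50% net cell death). The mean graph midpoint is the arithmetic mean over all lines, with insensitive lines entered at the highest concentration tested.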

[4] = tested on: MDA-N; experiment: Growth inhibition of human MDA-N cells after 48 hrs by sulforhodamine B assay; details: for CC50: read-out: pLC50 (the source's name) (converted); for TGI: read-out: pTGI (converted)

COc1ccc(CNc2nc3cc(N)cc(N)c3nc2-c2ccccc2)cc1OC
GI50 [1]: 3.47 µM | LC50 [1]: > 100 µM | TGI [1]: > 100 µM | GI50 [2]: 22.9 µM | LC50 (50% net cell kill) [2]: > 100 µM | TGI [2]: 56.2 µM

COc1ccc(Sc2nc3cc(N)cc(N)c3nc2-c2ccccc2)cc1
GI50 [1]: 4.17 µM | LC50 [1]: > 100 µM | TGI [1]: > 100 µM | GI50 [3]: 6.03 µM | CC50 [3]: 87.1 µM | TGI [3]: 24 µM

COc1ccc(CNc2nc3cc(N)cc(N)c3nc2-c2ccccc2)cc1
GI50 [2]: 21.9 µM | LC50 (50% net cell kill) [2]: > 100 µM | TGI [2]: 51.3 µM | GI50 [3]: 17 µM | CC50 [3]: 69.2 µM | TGI [3]: 34.7 µM | GI50 [4]: 14.1 µM | CC50 [4]: 53.7 µM | TGI [4]: 27.5 µM

COc1cc(CNc2nc3cc(N)cc(N)c3nc2-c2ccccc2)cc(OC)c1
GI50 [1]: 3.02 µM | LC50 [1]: > 100 µM | TGI [1]: > 100 µM | GI50 [3]: 11.5 µM | CC50 [3]: > 100 µM | TGI [3]: > 100 µM | GI50 [4]: 2.34 µM | CC50 [4]: > 100 µM | TGI [4]: 5.25 µM

COc1cc(CNc2nc3cc(N)cc(N)c3nc2-c2ccccc2)cc(OC)c1OC
GI50 [1]: 12.3 µM | LC50 [1]: > 50.1 µM | TGI [1]: > 50.1 µM | GI50 [3]: 8.71 µM | CC50 [3]: 32.4 µM | TGI [3]: 16.6 µM

Nc1cc(N)c2nc(-c3ccccc3)c(NCc3ccc(Cl)c(Cl)c3)nc2c1
GI50 [1]: 2.09 µM | LC50 [1]: > 100 µM | TGI [1]: > 100 µM | GI50 [3]: 6.03 µM | CC50 [3]: 87.1 µM | TGI [3]: 24 µM

Nc1cc(N)c2nc(-c3ccccc3)c(Sc3ccc(F)cc3)nc2c1
GI50 [1]: > 100 µM | LC50 [1]: > 100 µM | TGI [1]: > 100 µM | GI50 [3]: > 100 µM | CC50 [3]: > 100 µM | TGI [3]: > 100 µM

COc1ccc(Oc2nc3cc(N)cc(N)c3nc2-c2ccccc2)cc1
GI50 [1]: 5.37 µM | LC50 [1]: > 100 µM | TGI [1]: 93.3 µM | GI50 [3]: 50.1 µM | CC50 [3]: > 100 µM | TGI [3]: > 100 µM | GI50 [4]: 35.5 µM | CC50 [4]: > 100 µM | TGI [4]: > 100 µM

Nc1cc(N)c2nc(-c3ccccc3)c(Oc3ccc(F)cc3)nc2c1
GI50 [1]: 6.61 µM | LC50 [1]: > 100 µM | TGI [1]: > 100 µM

Nc1cc(N)c2nc(-c3ccccc3)c(Oc3ccc(Cl)c(Cl)c3)nc2c1
GI50 [1]: 6.31 µM | LC50 [1]: > 100 µM | TGI [1]: > 100 µM | GI50 [3]: 11.5 µM | CC50 [3]: > 100 µM | TGI [3]: > 100 µM

Nc1cc(N)c2nc(-c3ccccc3)c(NCc3ccc(F)cc3)nc2c1
GI50 [1]: > 100 µM | LC50 [1]: > 100 µM | TGI [1]: > 100 µM | GI50 [3]: 7.59 µM | CC50 [3]: 64.6 µM | TGI [3]: 23.4 µM

COc1cc(OC)cc(Oc2nc3cc(N)cc(N)c3nc2-c2ccccc2)c1
GI50 [2]: 2.51 µM | TGI [2]: 13.8 µM | GI50 [3]: 17 µM | CC50 [3]: 69.2 µM | TGI [3]: 34.7 µM

Nc1cc(N)c2nc(-c3ccccc3)c(Sc3ccc(Cl)c(Cl)c3)nc2c1
GI50 [1]: 4.07 µM | LC50 [1]: > 100 µM | TGI [1]: > 100 µM | GI50 [3]: 7.59 µM | CC50 [3]: 64.6 µM | TGI [3]: 23.4 µM

— ChEMBL document CHEMBL1137710, “Synthesis and in vitro antitumor activity of new quinoxaline derivatives” (2009)
